Bioassay records: PubChem BioAssay, several laboratories
CR mimetic SO: lowers age-related superoxide in aged yeast cells | S. cerevisiae aged cells, superoxide DHE fluorescence; hits give low values | superoxide response (% of plate mean), % at 10 µM | actives 0.18% (n = 330,000) | AID 2690;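 active means superoxide response under a set limit, about three screen SD below normal, cut at about 65% in these data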;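 further: yeast aged for seven days with compound at 30 °C before DHE staining; 100% = average MFI of all compound-treated wells on the plate with controls excluded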
MIN6 prolif-1: induces beta-cell replication in MIN6 cells. MIN6 cells proliferation, ATPlite luminescence, 48 h; cells starved in 0.2% serum; 100% = growth in 10% serum. proliferation, % at 10 µM. actives 0.29% (n = 330,000);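 active means compounds whose signal lies at least 3.5 SD above the mean of all wells on their plate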;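 further: 0% = DMSO-treated cells in low-serum medium and 100% = 10% serum control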
Rev-erbA mod: modulates human Rev-erb alpha binding to DNA. P20393. Rev-erbα–FITC-DNA binding, fluorescence polarization, 90 min. activity, % at 10 µM. actives 0.79% (n = 370,000). AID 1259318;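 active means activity above about 14%, limit read from the data; passing the limit was not always enough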;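 further: 0% = DMSO wells with 35 nM protein and 100% = DMSO wells with 750 nM protein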
UCH37 DUB inh: inhibitors of human deubiquitinating enzyme UCH37; purified proteasome/UCH37, Ub-AMC cleavage fluorescence; inhibition, % (test concentration not listed); AID 588478; actives 0.33% (n = 330,000); Q9Y5K5;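 active means mean inhibition over replicate wells above about 20%, limit read from the data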;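 further: 0% = compound-free wells with enzyme and 100% = wells lacking proteasome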
Target sequence (Q9Y5K5 whole entry, looked up): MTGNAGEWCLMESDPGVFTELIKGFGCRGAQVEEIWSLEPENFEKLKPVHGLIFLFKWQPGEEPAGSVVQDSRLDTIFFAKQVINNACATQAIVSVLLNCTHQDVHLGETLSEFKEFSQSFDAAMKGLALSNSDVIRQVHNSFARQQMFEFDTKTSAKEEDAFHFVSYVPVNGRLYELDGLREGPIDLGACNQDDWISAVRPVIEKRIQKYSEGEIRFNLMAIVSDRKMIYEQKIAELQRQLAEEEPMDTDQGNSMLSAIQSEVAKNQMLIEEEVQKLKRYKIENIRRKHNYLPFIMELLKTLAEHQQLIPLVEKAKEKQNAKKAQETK
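Signal – fluorescence, ex 355 nm, em 460 nm · System – Proteasome-bound UCH37 · Input – 0.15 nM proteasome as dispensed · Timing – 30 min preincubation with enzyme, 25 min cleavage at room temperature · Read-out basis – percent inhibition of cleavage signal versus uninhibited and no-proteasome wells · Medium – Tris-HCl pH 7.4 with ATP-MgCl2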
Rce1 inhib: inhibitors of yeast Ras-converting enzyme; Q03530; yeast membranes, quenched prenylated peptide cleavage fluorescence; calls only; actives 0.27% (n = 290,000); AID 2563;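 active means fall in fluorescence gain of 50% or more versus controls, with final raw signal at or below 3038400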;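 further: plate controls were neutral control wells for no effect and wells lacking membranes for full effect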
Target sequence (Q03530 whole entry, looked up): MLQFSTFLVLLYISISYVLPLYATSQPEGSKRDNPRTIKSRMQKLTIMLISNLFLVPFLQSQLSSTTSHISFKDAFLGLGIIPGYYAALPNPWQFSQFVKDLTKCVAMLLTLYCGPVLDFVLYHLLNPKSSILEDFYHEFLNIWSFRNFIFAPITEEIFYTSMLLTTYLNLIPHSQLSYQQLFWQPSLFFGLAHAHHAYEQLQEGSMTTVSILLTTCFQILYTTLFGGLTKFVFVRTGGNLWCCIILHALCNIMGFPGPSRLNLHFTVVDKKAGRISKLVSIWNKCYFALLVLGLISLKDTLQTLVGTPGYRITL
PG9 Ab binder: small molecules binding HIV-1 gp120 antibody PG9; TR-FRET gp120-PG9 antibody binding; inhibition, % at 6.7 µM; actives 0.43% (n = 360,000); in the data active means inhibition above about 8.5%
MIN6 prolif-2: MIN6 beta-cell replication induction, confirmed; 920 tested, under 10 active; shares compounds with MIN6 prolif-1; MIN6 beta-cell proliferation, ATPlite luminescence, 48 h; cells kept in 0.2% serum; scaled between 0.2% and 10% serum; proliferation increase, % at 50 µM; AID 463095;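 active means proliferation increase above 40% at any of the four tested concentrations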
Active calls of the source: *. The list is not random: actives were taken first. Their share in the collection is about 1.9%.

Results for CN1C(=O)C(c2ccccc2)C(=O)N(C)C1=O ?
CR mimetic SO: 93; MIN6 prolif-1: -1; Rev-erbA mod: -1; UCH37 DUB inh: 12; Rce1 inhib: inactive; PG9 Ab binder: -1

What do the screens show for `Cc1oc(-c2cccs2)nc1CSCC(=O)N1CCC2(CC1)OCCO2`?
CR mimetic SO: 87; MIN6 prolif-1: 1; Rev-erbA mod: 5; UCH37 DUB inh: -25; Rce1 inhib: active; PG9 Ab binder: 0

How did COCCCn1c(N)c(C(=O)NCc2ccco2)c2nc3ccccc3nc21 do in these assays?
CR mimetic SO: 105; MIN6 prolif-1: -2; Rev-erbA mod: -1; Rce1 inhib: active; PG9 Ab binder: 0

How did Cc1ccc(-c2cc(-c3ccc(C)cc3)[n+](-c3ccccc3)c(-c3ccc(C)cc3)c2)cc1 do in these assays?
CR mimetic SO: 95; MIN6 prolif-1: -9; UCH37 DUB inh: 0; Rce1 inhib: active

How did CC1=CC(=C2C(=O)NC(=O)NC2=O)C=C(C(F)(F)F)N1Cc1ccccc1 do in these assays?
CR mimetic SO: 93; MIN6 prolif-1: 9.2*; Rev-erbA mod: -3; UCH37 DUB inh: 6; Rce1 inhib: inactive; PG9 Ab binder: 0; MIN6 prolif-2: 4

Results for O=c1cccc2n1C[C@H]1CNC[C@H]2C1 ?
Rev-erbA mod: -2

How did CCn1cc(C=c2sc3n(c2=O)C2c4ccccc4OC(C)(N=3)C2C(=O)OC)c(C)n1 (stereo not given) do in these assays?
UCH37 DUB inh: 11

What do the screens show for `O=P(C(=NO)N1CCOCC1)(N1CCOCC1)N1CCOCC1`?
UCH37 DUB inh: 7

Results for CC1=CC(=C2C(=O)NC(=S)NC2=O)C=C(C(F)(F)F)N1Cc1ccccc1 ?
CR mimetic SO: 95; MIN6 prolif-1: -2; Rev-erbA mod: 1; UCH37 DUB inh: 4; Rce1 inhib: inactive; PG9 Ab binder: 1

What do the screens show for `Nc1ccc2nonc2c1[N+](=O)[O-]`?
CR mimetic SO: 117; MIN6 prolif-1: 4; Rev-erbA mod: -5; UCH37 DUB inh: 8; Rce1 inhib: inactive; PG9 Ab binder: -1

What do the screens show for `Cn1c(O)c(C=NCCOc2ccc(Cl)cc2)c(=O)n(C)c1=O`?
CR mimetic SO: 106; MIN6 prolif-1: -1; Rev-erbA mod: 3; UCH37 DUB inh: 4; Rce1 inhib: inactive; PG9 Ab binder: 0

What do the screens show for `CCN(CC)C(=O)COc1cc(C)cc2oc(=O)c3c(c12)CCCC3`?
CR mimetic SO: 98; MIN6 prolif-1: 6.6*; Rev-erbA mod: -3; UCH37 DUB inh: -80; Rce1 inhib: inactive; PG9 Ab binder: 2; MIN6 prolif-2: 2

What do the screens show for `COc1cc(O)cc2c1C(=O)OC(C)CCCC(=O)CCCC=C2` (stereo not given)?
UCH37 DUB inh: 5

What do the screens show for `CN1C(=O)C(Cc2ccc(OCc3ccccc3)cc2)C(=O)N(C)C1=O`?
CR mimetic SO: 102; MIN6 prolif-1: 3; Rev-erbA mod: -2; UCH37 DUB inh: 11; Rce1 inhib: inactive; PG9 Ab binder: 0

How did CC(Cl)(Cl)C(=NP(=S)(N1CCOCC1)N1CCOCC1)N1CCOCC1 do in these assays?
UCH37 DUB inh: 1

What do the screens show for `C[C@H]1CCCC(=O)CCCC=Cc2cc(O)cc(O)c2C(=O)O1`?
UCH37 DUB inh: 5

How did COc1cc2ccc(=O)oc2c2ccoc12 do in these assays?
CR mimetic SO: 98; MIN6 prolif-1: 12*; Rev-erbA mod: -5; UCH37 DUB inh: -52; Rce1 inhib: inactive; PG9 Ab binder: -1; MIN6 prolif-2: 0

What do the screens show for `O=C(COc1ccc2ccc(=O)oc2c1)N1CCC(C(=O)O)(c2ccccc2)CC1`?
CR mimetic SO: 102; MIN6 prolif-1: -3; Rev-erbA mod: -3; UCH37 DUB inh: -32; Rce1 inhib: active; PG9 Ab binder: 2

Results for CC1=C2CCC3C(CCC4=CC(=O)CCC43C)C2CC1 (stereo not given) ?
Rev-erbA mod: 9; UCH37 DUB inh: 20*; PG9 Ab binder: -2

Results for Cc1ccc(-c2cc(-c3ccccc3)cc(-c3ccccc3)[n+]2-c2ccccc2)cc1 ?
CR mimetic SO: 95; MIN6 prolif-1: -9; Rev-erbA mod: 0; UCH37 DUB inh: 2; Rce1 inhib: active; PG9 Ab binder: 0

Results for Cn1c(O)c(C=NCCN2CCN(C(=O)c3ccccc3)CC2)c(=O)n(C)c1=O ?
CR mimetic SO: 93; MIN6 prolif-1: 9.6*; Rev-erbA mod: 8; UCH37 DUB inh: -4; PG9 Ab binder: 1; MIN6 prolif-2: 1

Results for CC(C)C12CN3CCN(CC(C3)C1=NO)C2 ?
UCH37 DUB inh: 5

Results for NC(=NN=Cc1ccc(O)cc1)N[N+](=O)[O-] ?
UCH37 DUB inh: 18

Results for COc1cc(CC2C(=O)N(C)C(=O)N(C)C2=O)ccc1OCc1ccccc1 ?
CR mimetic SO: 113; MIN6 prolif-1: 1; Rev-erbA mod: 0; UCH37 DUB inh: 24*; PG9 Ab binder: 0

Results for CN1C(=O)NC(=O)/C(=C/c2ccc([N+](=O)[O-])o2)C1=O ?
CR mimetic SO: 92; MIN6 prolif-1: 0; Rev-erbA mod: -4; UCH37 DUB inh: 22*; Rce1 inhib: inactive; PG9 Ab binder: -8

What do the screens show for `CC(C)(C)C(=O)c1cn(CC(=O)NCc2ccco2)c2ccccc12`?
CR mimetic SO: 97; MIN6 prolif-1: 0; Rev-erbA mod: 4; UCH37 DUB inh: 4; Rce1 inhib: inactive; PG9 Ab binder: -1

How did Cn1c(=O)c2c(nc(N/N=C/c3c(O)n(-c4ccccc4)c(=S)[nH]c3=O)n2C)n(C)c1=O do in these assays?
CR mimetic SO: 93; MIN6 prolif-1: 0; Rev-erbA mod: -6; UCH37 DUB inh: 21*; Rce1 inhib: inactive; PG9 Ab binder: -11

How did C[N+]1(C)C2CC(OC(=O)[C@@H](CO)c3ccccc3)CC1C1OC12 (stereo not given in full) do in these assays?
Rev-erbA mod: -5

What do the screens show for `O=C(Nc1ccc(Cl)cc1)ON=C(c1ccccc1)c1ccccn1`?
UCH37 DUB inh: 2

How did C#C[C@@]1(O)CCC2C3CCC4=CC(=NOCC(=O)NC(CCC(N)=O)C(=O)O)CC[C@]4(C)C3CC[C@@]21C (stereo not given in full) do in these assays?
UCH37 DUB inh: 0
